Screening results (PubChem BioAssay)
MrgX1 antag: blocks BAM8-22 activation of human MrgX1 receptor; AID 588676; B-score at 10 µM; Q96LB2; MRGX1-HEK293 calcium flux, Fluo-4, BAM8-22 antagonism; active compounds read low; hit rate 1.3% among 310,000;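 active = calcium-response B-score plate-corrected more than 3 library SD below zero, starting fluorescence within 5 deviations, no agonist response on first addition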;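 also: peak minus trough fluorescence over baseline after final BAM8-22 challenge near maximal dose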
Target sequence (Q96LB2 whole entry, looked up): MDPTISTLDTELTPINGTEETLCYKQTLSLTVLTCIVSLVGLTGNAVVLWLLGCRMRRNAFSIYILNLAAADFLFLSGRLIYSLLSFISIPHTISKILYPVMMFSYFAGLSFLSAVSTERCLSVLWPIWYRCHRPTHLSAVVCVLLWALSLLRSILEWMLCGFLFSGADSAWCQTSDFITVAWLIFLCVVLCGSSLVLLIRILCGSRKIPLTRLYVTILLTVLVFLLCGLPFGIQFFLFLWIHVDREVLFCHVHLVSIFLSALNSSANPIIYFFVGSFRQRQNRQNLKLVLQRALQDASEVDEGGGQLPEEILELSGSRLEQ
MrgX1 agonist: activates human MrgX1 receptor signaling. B-score at 10 µM. AID 588627. hit rate 0.44% among 310,000. MrgX1-HEK293 cells, Fluo-4 calcium fluorescence, agonist mode; active compounds read high;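 active = calcium response B-score plate-corrected fluorescence ratio at least 3 library SD, with starting fluorescence B-score inside 5 SD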
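Test system: HEK293 cells stably expressing human MrgX1 receptor; Input: fifteen thousand cells per well; Dosing: compound delivered in addition one of three; Schedule: overnight seeding, then 1 h dark dye loading; Technique: Fluo-4 NW calcium fluorescence; Measure: B-scored fluorescence response ratio; Controls: positive and negative controls per plate.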
RGS4 act: RGS4 potentiation or activation | HEK293 M3R/inducible RGS4, carbachol calcium flux Fluo4; active compounds read low | B-score at 10 µM | hit rate 0.92% among 310,000 | AID 463111;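 active = B-score of the integrated calcium signal more than 4 SD below the library mean, with starting fluorescence not abnormally high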;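 also: negative B-score means reduced calcium response which marks RGS4 activation or potentiation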
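Test system: HEK293 cells with stable M3R and inducible RGS4; also added: carbachol at ECmax as muscarinic agonist stimulus; schedule: dye loading 30 min 37 °C, buffer rest 30 min RT; technique: kinetic calcium fluorescence imaging with Fluo4-AM dye, 2 µM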
MrgX1 allo act: human MrgX1 positive allosteric modulation, primary screen | Q96LB2 | AID 588675 | B-score at 10 µM | MrgX1-HEK293, Fluo-4 calcium flux, FDSS; active compounds read high | hit rate 0.63% among 310,000;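 active = plate-corrected calcium response at least 3 library SD above typical, normal starting fluorescence, not activating the receptor alone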;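 also: compound read alongside a low EC10 to EC30 dose of BAM8-22 agonist; peak minus trough fluorescence over baseline measured at the second addition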
RGS4 inh: inhibitors of human RGS4. B-score at 10 µM. HEK293 M3R/RGS4 inducible, Fluo-4 calcium flux; active compounds read high; triggered by carbachol at its EC20. P49798. hit rate 0.45% among 310,000. AID 463165;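 active = B-score, a plate-corrected calcium signal, over three deviations above library mean, with baseline fluorescence within five deviations of library mean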;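 also: RGS4 expression induced by doxycycline in cells with stable M3 receptor; B-score is computed from the integrated fluorescence ratio over baseline after carbachol; higher B-score means a larger calcium signal and so more RGS4 inhibition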
Target sequence (P49798 whole entry, looked up): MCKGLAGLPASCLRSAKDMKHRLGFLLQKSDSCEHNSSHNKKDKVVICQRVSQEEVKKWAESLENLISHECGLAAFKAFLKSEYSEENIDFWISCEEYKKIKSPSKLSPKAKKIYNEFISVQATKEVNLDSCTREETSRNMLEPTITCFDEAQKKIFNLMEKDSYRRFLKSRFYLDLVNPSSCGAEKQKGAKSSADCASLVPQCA
MrgX1 antag conf: reconfirmed antagonist of human MrgX1 receptor signaling; remaining BAM8-22 calcium response % of control (active compounds read low), % at 10 µM; shares compounds with MrgX1 antag; AID 602420; MrgX1-HEK293, BAM8-22 calcium flux, Fluo-4; active compounds read low; hit rate 19% among 2,300;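 active = remaining agonist calcium response no higher than 100% minus 3 SD of agonist-only control wells, with starting fluorescence near control levels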;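 also: agonist BAM8-22 given at a near maximal EC90 to ECmax level; peak minus minimum fluorescence divided by baseline after agonist addition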
HEK293 Ca flux: activity in parental HEK293 cells lacking MrgX1 | hit rate 2% among 4,000 | shares compounds with MrgX1 antag | Fluo-4 calcium fluorescence, FDSS | fluorescence ratio F(max-min)/F0 at 10 µM;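 active = duplicate-averaged calcium fluorescence ratio at least three times the standard deviation of buffer wells, a nonspecific response in parental cells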
HEK293 Ca counter: counter-screen for MrgX1 allosteric activators: effect in parental HEK293 cells; parental HEK293 calcium flux, Fluo-4 fluorescence ratio; active compounds read high; hit rate 0.4% among 4,000; AID 624114; shares compounds with MrgX1 antag; fluorescence ratio F(max-min)/F0 at 10 µM;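 active = calcium fluorescence ratio, averaged over duplicates, at least 3 SD of the buffer-well ratio, meaning a nonspecific response in receptor-free cells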;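 also: untransfected parental HEK293 lacking MrgX1 used as counterscreen for MrgX1 allosteric activators; fluorescence change taken during the second addition on a kinetic imager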
HEK293 Ca cntr2: activity in parental HEK293 cells lacking MrgX1 receptor; hit rate 8.7% among 4,000; shares compounds with MrgX1 antag; Fluo-4 calcium fluorescence (FDSS); active compounds read high; fluorescence ratio F(max-min)/F0 at 10 µM; AID 624115;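 active = calcium fluorescence ratio at least three times the spread of buffer wells, meaning a non-specific response in parental cells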
Numbers without * were called inactive; i = inactive; nt = no result shown; ! = not confirmed by another sample. Rows were chosen to be rich in hits. Some 3.5% of all compounds tested hit in one or more screens of this group.

SMILES | MrgX1 antag | MrgX1 agonist | RGS4 act | MrgX1 allo act | RGS4 inh | MrgX1 antag conf | HEK293 Ca flux | HEK293 Ca counter | HEK293 Ca cntr2
COc1ccc(-n2c(C)cc(/C=C3\C(=N)N4N=C(CC(=O)N5CCOCC5)SC4=NC3=O)c2C)cc1 | i | i | i | i | i | nt | nt | nt | nt
CC(C)(C)c1csc(NC(=O)c2ccncc2)n1 | -7* | i | i | i | i | i | i | i | i
CC(O)[C@H]1CNC(=O)C(=O)N1CCC12CC3CC(CC(C3)C1)C2 (stereo partly drawn) | i | i | i | i | i | nt | nt | nt | nt
Cc1cc2c(cc1S(=O)(=O)NCCc1ccc(Cl)cc1)OCC(=O)N2 | i | i | i | i | i | nt | nt | nt | nt
CCCCCCCCOC(=O)C[N+](C)(C)C/C=C(/C)Cl | i | i | i | i | i | nt | nt | nt | nt
Cc1ccc(S(=O)(=O)NCCC(=O)NCc2ccco2)cc1 | -4.6* | i | i | i | i | i | i | i | i
COc1cc(/C=C2/C(=O)N(c3ccccc3)N=C2C)ccc1OS(=O)(=O)c1ccccc1 | i | i | i | i | i | nt | nt | nt | nt
CCOC(=O)CSC1=C(C#N)C(c2ccccc2Cl)C(C(=O)OC)C(=O)N1 (stereo not drawn) | -4.8* | i | i | i | i | i | i | i | i
O=C(c1ccccc1)N1CCN(c2ncnc3sc4c(c23)CCC4)CC1 | -5.1* | i | i | i | i | i | i | i | i
COc1cc(OC)cc(C(=O)/C=C2\Sc3ccccc3N2C)c1 | i | i | i | i | i | nt | nt | nt | nt
N/C(=N\OC(=O)c1ccccc1F)c1cccc([N+](=O)[O-])c1 | i | i | i | i | i | nt | nt | nt | nt
Cc1ccccc1NS(=O)(=O)c1ccc2[nH]c(=O)[nH]c2c1 | -5.6* | i | i | i | i | i | i | i | i
S=C(NCc1cccnc1)Nc1ccc(Oc2ccccc2)cc1 | i | i | i | i | i | nt | nt | nt | nt
NNc1nc(Nc2ccccc2)nc(Nc2ccccc2)n1 | i | i | i | i | i | nt | nt | nt | nt
CC(Cc1cccs1)NC(=O)Nc1ccc(F)cc1 (stereo not drawn) | i | i | i | i | i | nt | nt | nt | nt
C=CCn1c(C)cc(C(=O)CSc2nc3ccccc3[nH]2)c1C | -6.7* | i | i | i | i | 71%* | i | i | i
CCc1cc(=O)n2c([nH]c3ccccc32)c1C#N | i | i | i | i | i | nt | nt | nt | nt
C/C(=N\O)C(=O)Nc1ccccc1 | i | i | i | i | i | nt | nt | nt | nt
CCn1c(=O)n(CC)c2cc(S(=O)(=O)N3CCC(c4ccccc4)CC3)ccc21 | -7.1* | i | i | i | i | i | i | i | i
Cc1ccccc1OCC(O)Cn1c(=N)n(CCN2CCOCC2)c2ccccc21 (stereo not drawn) | -8.5*! | i | i | i | i | i | i | i | i
CN1C(C)(C)CCCC1(C)C | -7* | i | nt | i | nt | 77%* | i | i | i
Cc1ccc(NC(=S)N2CCCC(O)C2)cc1 (stereo not drawn) | i | i | i | i | i | nt | nt | nt | nt
CCOC(=O)c1cnn(-c2ccccc2)c1N | -4.7* | i | i | i | i | i | i | i | i
COc1cccc(CNC(=O)CS(=O)(=O)Cc2nc(-c3ccc(C)cc3)oc2C)c1OC | i | i | i | i | i | nt | nt | nt | nt
